ChEMBL document CHEMBL1149653, “Hydroxyethylene isosteres of selective neuronal nitric oxide synthase inhibitors” (Bioorg Med Chem, 2007)

Assays:
[1] = molecular target: T1, Nitric oxide synthase, inducible (Mus musculus, UniProt P29477); assay: Inhibition of recombinant mouse macrophage iNOS expressed in Escherichia coli
T1 sequence (P29477 whole entry): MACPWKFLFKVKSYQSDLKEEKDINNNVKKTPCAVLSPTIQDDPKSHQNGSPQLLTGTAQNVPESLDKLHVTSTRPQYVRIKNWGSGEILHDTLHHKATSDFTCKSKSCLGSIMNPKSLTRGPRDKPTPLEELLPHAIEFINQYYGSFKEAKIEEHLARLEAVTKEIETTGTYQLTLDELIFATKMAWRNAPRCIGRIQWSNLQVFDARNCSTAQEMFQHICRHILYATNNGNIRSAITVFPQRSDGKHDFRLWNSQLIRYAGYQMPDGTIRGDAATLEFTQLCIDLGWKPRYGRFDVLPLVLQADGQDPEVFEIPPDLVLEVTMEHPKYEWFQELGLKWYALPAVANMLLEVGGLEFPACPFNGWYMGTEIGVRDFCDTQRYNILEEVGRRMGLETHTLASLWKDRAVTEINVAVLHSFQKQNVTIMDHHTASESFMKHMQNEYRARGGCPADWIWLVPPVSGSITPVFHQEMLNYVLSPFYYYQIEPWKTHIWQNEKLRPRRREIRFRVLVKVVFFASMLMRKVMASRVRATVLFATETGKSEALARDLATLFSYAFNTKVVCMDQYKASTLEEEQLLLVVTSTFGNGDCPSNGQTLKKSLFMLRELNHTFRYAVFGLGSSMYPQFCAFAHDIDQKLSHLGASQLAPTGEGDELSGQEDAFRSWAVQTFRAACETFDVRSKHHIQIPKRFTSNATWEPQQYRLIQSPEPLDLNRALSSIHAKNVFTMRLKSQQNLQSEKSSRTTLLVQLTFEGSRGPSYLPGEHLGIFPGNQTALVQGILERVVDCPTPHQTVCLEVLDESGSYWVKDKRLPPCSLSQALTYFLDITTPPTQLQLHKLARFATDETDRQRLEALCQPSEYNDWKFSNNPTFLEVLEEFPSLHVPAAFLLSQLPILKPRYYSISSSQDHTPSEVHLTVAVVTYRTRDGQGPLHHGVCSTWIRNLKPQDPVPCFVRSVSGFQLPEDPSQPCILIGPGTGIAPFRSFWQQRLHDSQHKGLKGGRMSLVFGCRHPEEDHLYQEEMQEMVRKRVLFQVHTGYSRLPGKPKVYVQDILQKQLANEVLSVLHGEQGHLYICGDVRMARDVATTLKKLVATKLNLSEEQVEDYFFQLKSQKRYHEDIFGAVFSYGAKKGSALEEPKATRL
Outline: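 Enzyme purified from E. coli, added to start the reaction. Conditions: 30 °C, 100 mM Hepes pH 7.4, 10 µM L-arginine, 100 µM DTT, 100 µM NADPH, 6.5 µM H4B, […], no added Ca2+ or calmodulin. NO capture was read as the A400 rise over 1 min.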

[2] = molecular target: Nitric oxide synthase 1 (Rattus norvegicus, UniProt P29476); assay: Inhibition of recombinant rat brain nNOS expressed in Escherichia coli
Nitric oxide synthase 1, sequence (P29476 whole entry): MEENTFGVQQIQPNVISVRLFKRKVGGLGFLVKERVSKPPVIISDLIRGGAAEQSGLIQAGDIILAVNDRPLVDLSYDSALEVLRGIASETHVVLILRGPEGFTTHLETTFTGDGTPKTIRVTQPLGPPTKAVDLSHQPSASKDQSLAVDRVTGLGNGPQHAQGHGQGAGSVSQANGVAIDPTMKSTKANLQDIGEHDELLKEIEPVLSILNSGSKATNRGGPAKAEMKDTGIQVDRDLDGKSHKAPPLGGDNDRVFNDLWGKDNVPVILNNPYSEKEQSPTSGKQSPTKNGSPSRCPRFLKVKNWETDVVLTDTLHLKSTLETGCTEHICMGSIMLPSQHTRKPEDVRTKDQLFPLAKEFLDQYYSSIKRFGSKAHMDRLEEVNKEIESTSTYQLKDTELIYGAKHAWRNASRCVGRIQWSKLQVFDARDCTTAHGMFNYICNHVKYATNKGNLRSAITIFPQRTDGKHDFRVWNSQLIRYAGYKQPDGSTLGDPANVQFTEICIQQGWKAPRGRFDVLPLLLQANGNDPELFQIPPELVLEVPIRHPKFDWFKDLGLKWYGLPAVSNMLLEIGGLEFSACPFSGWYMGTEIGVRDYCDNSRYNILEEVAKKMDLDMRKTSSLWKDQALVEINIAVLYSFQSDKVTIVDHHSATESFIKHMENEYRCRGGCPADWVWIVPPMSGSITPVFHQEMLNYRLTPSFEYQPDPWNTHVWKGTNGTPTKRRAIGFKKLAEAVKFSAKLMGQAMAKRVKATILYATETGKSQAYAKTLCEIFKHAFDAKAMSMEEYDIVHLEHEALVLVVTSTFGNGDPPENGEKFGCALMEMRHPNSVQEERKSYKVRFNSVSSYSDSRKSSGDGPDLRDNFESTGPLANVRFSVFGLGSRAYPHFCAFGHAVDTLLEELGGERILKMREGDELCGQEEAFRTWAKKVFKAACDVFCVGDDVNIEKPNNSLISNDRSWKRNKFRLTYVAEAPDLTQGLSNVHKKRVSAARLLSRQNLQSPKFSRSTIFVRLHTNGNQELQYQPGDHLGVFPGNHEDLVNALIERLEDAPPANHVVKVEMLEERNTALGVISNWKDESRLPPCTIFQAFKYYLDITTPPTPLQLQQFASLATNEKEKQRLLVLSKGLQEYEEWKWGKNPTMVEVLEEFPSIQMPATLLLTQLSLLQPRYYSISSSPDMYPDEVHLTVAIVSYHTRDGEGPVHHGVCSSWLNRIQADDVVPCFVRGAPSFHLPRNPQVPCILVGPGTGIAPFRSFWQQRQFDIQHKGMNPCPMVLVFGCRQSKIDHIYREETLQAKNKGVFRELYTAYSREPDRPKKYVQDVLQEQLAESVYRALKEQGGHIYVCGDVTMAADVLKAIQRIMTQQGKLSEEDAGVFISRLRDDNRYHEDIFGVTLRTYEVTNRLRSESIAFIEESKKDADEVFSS

[3] = molecular target: T2, Nitric oxide synthase 3 (Bos taurus, UniProt P29473); assay: Inhibition of recombinant bovine eNOS expressed in Escherichia coli
T2 sequence (P29473 whole entry): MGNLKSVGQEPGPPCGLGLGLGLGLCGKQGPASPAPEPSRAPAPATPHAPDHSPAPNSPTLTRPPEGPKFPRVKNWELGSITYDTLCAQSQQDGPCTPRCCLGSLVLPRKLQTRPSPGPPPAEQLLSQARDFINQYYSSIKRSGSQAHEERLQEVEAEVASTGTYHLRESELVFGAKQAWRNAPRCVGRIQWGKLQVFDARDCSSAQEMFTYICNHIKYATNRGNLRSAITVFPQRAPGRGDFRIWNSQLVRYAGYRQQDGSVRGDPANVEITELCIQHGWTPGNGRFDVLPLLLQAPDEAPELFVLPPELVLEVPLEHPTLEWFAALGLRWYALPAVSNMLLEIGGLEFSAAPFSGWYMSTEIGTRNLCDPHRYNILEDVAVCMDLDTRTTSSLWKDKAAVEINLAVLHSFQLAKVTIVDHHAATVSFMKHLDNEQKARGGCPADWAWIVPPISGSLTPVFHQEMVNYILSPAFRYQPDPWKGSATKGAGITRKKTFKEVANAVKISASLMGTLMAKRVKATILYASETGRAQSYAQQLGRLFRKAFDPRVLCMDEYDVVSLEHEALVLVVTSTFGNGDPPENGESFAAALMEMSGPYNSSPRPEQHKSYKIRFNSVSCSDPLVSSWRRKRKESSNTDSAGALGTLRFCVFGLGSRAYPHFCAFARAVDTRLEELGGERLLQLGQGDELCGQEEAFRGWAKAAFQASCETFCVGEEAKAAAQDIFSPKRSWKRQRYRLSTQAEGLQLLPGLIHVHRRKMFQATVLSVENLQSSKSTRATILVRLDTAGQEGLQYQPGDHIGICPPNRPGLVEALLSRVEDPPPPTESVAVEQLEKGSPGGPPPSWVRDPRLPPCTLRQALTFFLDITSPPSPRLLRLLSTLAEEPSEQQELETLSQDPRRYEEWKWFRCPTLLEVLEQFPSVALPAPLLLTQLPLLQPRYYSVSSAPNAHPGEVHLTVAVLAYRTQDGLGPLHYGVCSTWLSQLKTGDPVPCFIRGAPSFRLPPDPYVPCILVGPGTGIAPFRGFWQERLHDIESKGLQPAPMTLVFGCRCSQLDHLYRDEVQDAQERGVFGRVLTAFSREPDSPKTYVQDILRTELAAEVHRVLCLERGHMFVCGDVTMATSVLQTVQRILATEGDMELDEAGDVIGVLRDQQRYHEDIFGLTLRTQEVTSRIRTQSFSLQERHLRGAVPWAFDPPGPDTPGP

[4] = Selectivity for nNOS over eNOS
[5] = Selectivity for nNOS over iNOS

SMILES | IC50 [1] [µM] | IC50 [2] [µM] | IC50 [3] [µM] | Ratio IC50 [4] | Ratio IC50 [5] | Ki [2] [µM]
NC(=NCCC[C@H](N)C[C@@H](O)CCO)N[N+](=O)[O-] | 331 | 106 | 1090 |  |  | 
N=C(NCCC[C@H](N)C[C@H](O)CCCO)N[N+](=O)[O-] | 266 | 490 | 879 | 1.8 | 0.54 | 
N=C(NCCC[C@H](N)C[C@H](O)CCO)N[N+](=O)[O-] |  |  |  | 9.9 | 7.7 | 
N=C(NCCC[C@H](N)C[C@H](O)CCN)N[N+](=O)[O-] |  |  |  | 143 | 18 | 
N=C(NCCC[C@H](N)C[C@@H](O)CCCO)N[N+](=O)[O-] |  |  |  | 10.1 | 2.1 | 
N=C(NCCC[C@H](N)C[C@@H](O)CCCN)N[N+](=O)[O-] |  |  |  | 59 | 15 | 
NC(=NCCC[C@H](N)C[C@H](O)CCO)N[N+](=O)[O-] | 1290 | 168 | 1660 |  |  | 
NC(=NCCC[C@H](N)C[C@@H](O)CCCO)N[N+](=O)[O-] | 524 | 255 | 2580 |  |  | 
NCCC[C@H](O)C[C@@H](N)CCCN=C(N)N[N+](=O)[O-] | 361 | 23.5 | 1390 |  |  | 2.8
NCC[C@@H](O)C[C@@H](N)CCCN=C(N)N[N+](=O)[O-] | 167 | 9.4 | 1340 |  |  | 1.1
N=C(NCCC[C@H](N)C[C@@H](O)CCO)N[N+](=O)[O-] |  |  |  | 10.2 | 3.1 | 
N=C(NCCC[C@H](N)C[C@@H](O)CCN)N[N+](=O)[O-] | 257 | 2.4 | 1140 | 475 | 107 | 0.29
N=C(NCCC[C@H](N)C[C@H](O)CCCN)N[N+](=O)[O-] | 313 | 6.8 | 1530 | 225 | 33 | 0.83
